According to ChEMBL document CHEMBL3792331, “Identification and synthesis of potent and selective pyridyl-isoxazole based agonists of sphingosine-1-phosphate 1 (S1P1)” (Bioorg Med Chem Lett, 2016):

Key:
[1] = target: Sphingosine 1-phosphate receptor 1 (Homo sapiens, UniProt P21453); experiment: Agonist activity at human S1P1 receptor expressed in CHO cell membranes assessed as stimulation of [35S]GTPgamma binding incubated for 45 mins by liquid scintillation counting method
Outline: (§1)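 Membranes from S1P1/CHO cells (S1P1) or EDG3-Ga15-bla HEK293T cells (S1P3), final protein […], with 3-fold compound dilutions. Buffer: 20 mM HEPES pH 7.5, 10 mM MgCl2, 150 mM NaCl, 1 mM EGTA, 1 mM DTT, GDP, 0.1% fatty acid free BSA, saponin. [35S]GTP 0.2 nM final. Room temperature, 45 min. Filtered, washed with water, dried 60 °C. EC50 taken at 50% of each compound's Ymax.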

[2] = Selectivity index, ratio of EC50 for agonist activity at human S1P3 receptor expressed in EDG3-Ga15-bla HEK293T cell membranes to EC50 for agonist activity at human S1P1 receptor expressed in CHO cell membranes; assay type: cell-based
Outline: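 S1P3/S1P1 ratio of GTPγ[35S] EC50s. Membranes from EDG3-Ga15-bla HEK293T (S1P3) or S1P1/CHO cells, […], 0.2 nM final [35S]GTP. HEPES pH 7.5 buffer with MgCl2, NaCl, EGTA, DTT, GDP, BSA and saponin. 45 min at room temperature, filtration read-out. Each EC50 taken at 50% of the compound's own Ymax.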

[3] = test system: Plasma; experiment: Ratio of plasma concentration Lewis rat at 1 mg/kg, po after 4 hrs to plasma concentration Lewis rat at 1 mg/kg, po after 24 hrs; assay type: ADME, organism-based; settings: in vivo
Outline: (§2)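 Lewis rats given 1.0 mg/kg orally as solution or suspension in vehicle. Plasma drug concentration measured in blood drawn at 4 h and 24 h; 4 h/24 h ratio taken from these values.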

[4] = test system: Rattus norvegicus; experiment: Reduction in circulating lymphocytes in Lewis rat at 1 mg/kg, po after 4 hrs; assay type: functional
Outline: (§3)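 Healthy Lewis rats dosed orally with test article as solution or suspension in vehicle, or vehicle alone. Blood drawn at 4 h and 24 h. Circulating lymphocyte percentage measured by hematology analyzer, expressed as reduction versus the vehicle group. Group average, n = 3–4.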

[5] = test system: Rattus norvegicus; experiment: Reduction in circulating lymphocytes in Lewis rat at 1 mg/kg, po after 24 hrs; assay type: functional; outline: as §3
[6] = Plasma concentration Lewis rat at 1 mg/kg, po after 24 hrs; assay type: ADME, organism-based; outline: as §2
[7] = Plasma concentration Lewis rat at 1 mg/kg, po after 4 hrs; assay type: ADME, organism-based; outline: as §2
[8] = target: Sphingosine 1-phosphate receptor 3 (Homo sapiens, UniProt Q99500); experiment: Agonist activity at human S1P3 receptor expressed in EDG3-Ga15-bla HEK293T cell membranes assessed as stimulation of [35S]GTPgamma binding incubated for 45 mins by liquid scintillation counting method; parameters: species or system HEK-293T; outline: as §1
Chain of Sphingosine 1-phosphate receptor 3 (Q99500 whole entry): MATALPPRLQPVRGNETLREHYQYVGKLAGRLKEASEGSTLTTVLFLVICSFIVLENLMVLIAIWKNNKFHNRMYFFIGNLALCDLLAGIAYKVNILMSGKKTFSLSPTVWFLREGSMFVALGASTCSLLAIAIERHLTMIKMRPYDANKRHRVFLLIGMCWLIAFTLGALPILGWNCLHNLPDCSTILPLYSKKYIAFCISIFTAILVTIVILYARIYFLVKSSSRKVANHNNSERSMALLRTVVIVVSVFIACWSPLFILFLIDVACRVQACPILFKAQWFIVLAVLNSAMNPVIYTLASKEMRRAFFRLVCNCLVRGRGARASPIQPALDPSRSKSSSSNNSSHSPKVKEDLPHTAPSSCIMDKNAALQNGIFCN

Chain of Sphingosine 1-phosphate receptor 1 (P21453 whole entry): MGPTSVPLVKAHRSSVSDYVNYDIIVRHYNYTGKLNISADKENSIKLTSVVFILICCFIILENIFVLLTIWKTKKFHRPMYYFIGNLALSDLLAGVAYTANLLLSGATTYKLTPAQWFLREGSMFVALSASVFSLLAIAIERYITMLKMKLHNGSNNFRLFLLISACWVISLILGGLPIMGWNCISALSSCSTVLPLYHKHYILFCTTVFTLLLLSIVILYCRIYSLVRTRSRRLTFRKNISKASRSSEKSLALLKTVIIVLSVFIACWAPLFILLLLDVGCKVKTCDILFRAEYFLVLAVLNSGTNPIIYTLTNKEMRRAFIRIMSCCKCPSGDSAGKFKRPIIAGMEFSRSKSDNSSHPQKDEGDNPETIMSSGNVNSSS

EC50 [1] | Ratio [3] | concentration at 24 h [6] | concentration at 4 h [7] | EC50 [8] | Structure (SMILES) | Ratio EC50 [2] | inhibition in vivo at 1 mg/kg [4] | inhibition in vivo at 1 mg/kg [5]
0.0034 µM | 15 | 64 nM | 972 nM | – | CCc1c(-c2nc(-c3ccc(CN4CC(C(=O)O)C4)cc3)no2)noc1-c1ccccn1 | 550 | 84% | 58%
– | 22 | 31 nM | 686 nM | 8.2 µM | CC(C)c1c(-c2nc(-c3ccc(CN4CC(C(=O)O)C4)cc3)no2)noc1-c1ccccn1 | 8200 | 84% | 64%
– | 3 | – | 2130 nM | – | O=C(O)C1CN(Cc2ccc(-c3noc(-c4onc(-c5ccccc5)c4C(F)(F)F)n3)cc2)C1 | – | 78% | 91%
